# From PubChem BioAssay
# APJ antag: blocks the human apelin receptor APJ. P35414. CHO-K1 APJ beta-arrestin complementation, luminescence. inhibition, % at 20 µM. 330,000 compounds, 0.32% hits. AID 2521;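 active = inhibition above about 40% at 20 µM, limit read from the data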;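 note: cells challenged with 10 nM apelin-13 agonist together with compound; plate controls were apelin-13 plus DMSO wells for no effect and DMSO wells lacking apelin-13 for full effect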
# Target sequence (P35414 whole entry, looked up): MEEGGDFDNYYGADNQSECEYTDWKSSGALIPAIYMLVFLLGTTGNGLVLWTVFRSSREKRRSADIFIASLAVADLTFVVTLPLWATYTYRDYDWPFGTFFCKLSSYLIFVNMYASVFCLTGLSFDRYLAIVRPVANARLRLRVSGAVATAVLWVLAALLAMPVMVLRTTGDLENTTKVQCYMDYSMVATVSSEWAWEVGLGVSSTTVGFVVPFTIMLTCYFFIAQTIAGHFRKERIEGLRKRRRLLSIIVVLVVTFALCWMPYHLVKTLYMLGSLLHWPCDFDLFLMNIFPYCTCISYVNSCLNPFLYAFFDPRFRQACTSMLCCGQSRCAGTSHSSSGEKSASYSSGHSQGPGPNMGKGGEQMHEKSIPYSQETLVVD
# APJ agonist: APJ receptor agonism; P35414; CHO-K1 APJ PathHunter beta-arrestin, luminescence; 0% DMSO wells, 100% apelin; activation, % at 20 µM; 330,000 compounds, 0.11% hits;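 active = activation more than six SD over the plate average, tested at 20 µM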;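 note: 0% = DMSO alone and 100% = apelin-13 at 10 nM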
#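 Assay system: engineered CHO-K1 APJ arrestin reporter cells; Amount: 1000 CHO-K1 reporter cells seeded per well; Dosing: one dose, 20 µM compound, 1% DMSO; Times: compound stimulation 90 min at 25 °C, detection 60 min; Measured by: luminescent beta-gal fragment complementation, chemiluminescent substrate; Read-out: APJ–arrestin association signal; Controls: DMSO vs Apelin-13 10 nM.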
# CCR6 antag: blocks CCL20-driven beta-arrestin recruitment at human CCR6; inhibition, % at 20 µM; P51684; CHO-K1 CCR6 PathHunter beta-arrestin, luminescence, CCL20-stimulated; 340,000 compounds, 0.49% hits; AID 493098;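 active = compounds whose inhibition of the agonist-driven luminescence signal at 20 µM reaches about 50%, limit read from the data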;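 note: cells stimulated with CCL20 at 14 nM final; plate controls were DMSO with CCL20 for no effect and DMSO without agonist for full effect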
# CXCR6 block: inhibitors of human CXCR6 receptor; O00574; inhibition, % at 20 µM; CHO-K1 PathHunter CXCR6 beta-arrestin, luminescence; 360,000 compounds, 0.36% hits; in the data active = inhibition above about 34%, passing the limit was not always enough;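 note: antagonist mode with CXCL16 agonist at 10 nM final; 0% = 10 nM CXCL16 with DMSO and 100% = unstimulated wells without agonist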
# EBI2 antag: blocks human EBI2 receptor beta-arrestin signaling; 360,000 compounds, 0.81% hits; inhibition, % at 5 µM; AID 651636; EBI2 beta-arrestin recruitment, luminescence, 7a,25-OHC stimulated; in the data active = inhibition above about 38%;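 note: enzyme fragment complementation signal reports receptor beta-arrestin coupling in cells; 0% = agonist plus DMSO wells and 100% = wells without agonist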
# APJ antag confirm: confirmation of human APJ apelin receptor antagonists. inhibition, % at 20 µM. AID 2766. 950 compounds, 66% hits. APJ beta-arrestin recruitment, luminescence, antagonist mode. shares compounds with APJ antag; in the data active = inhibition above about 50%
# * marks the source's active call; other numbers are inactive results; . = no result shown. Hits are enriched below; roughly 1.5% of the tested compounds scored in any of these assays.
SMILES,APJ antag,APJ agonist,CCR6 antag,CXCR6 block,EBI2 antag,APJ antag confirm
COc1ccc(/C=N/Nc2ccc(C(=O)O)cc2)c(OC)c1OC,-8.7,1.0,1.6,-8.4,-14.5,.
Cc1ccccc1N(CC(=O)NC1CCCC1)C(=O)C1(C)CC(=O)N=C2C=CC=CN21 (stereo not given),17.6,-3.6,2.6,4.1,1.4,.
CCc1nc2ccc(C(=O)N3CCN(S(=O)(=O)CC)CC3)cn2c1N(CC)CCOC,.,.,.,-6.6,-5.8,.
Cn1c(=O)cc(SCC(=O)Nc2ccc3c(c2)OCO3)c2ccccc21,44.9*,5.6,12.3,-6.1,-3.2,-26.2
CCN1C(=O)/C(=C\C=C2/C=CC=CN2CC)SC1=S,65.0*,-7.2,63.9*,54.4*,-0.8,121.7*
CCc1nc2ccc(C(=O)NCCCn3ccnc3)cn2c1N(C)Cc1ccc(Cl)cc1,.,.,.,-4.5,-4.6,.
CC(C)CNc1ncnc2c1ncn2[C@H]1CN(Cc2ccc(Cl)cc2)C[C@@H](CO)O1,.,.,.,-8.2,8.2,.
CCCc1nc2c(C)cc(Br)cn2c1Cc1ccc(OC)cc1C,.,.,.,0.0,-4.5,.
O=C(NCCOC(=O)c1cccs1)c1cccnc1,64.5*,-3.8,-9.2,3.3,3.3,24.8
COc1ccccc1NS(=O)(=O)c1cc([N+](=O)[O-])ccc1N/N=C/c1c(C)[nH]c2ccccc12,58.3*,-13.2,58.5*,46.4*,39.1*,84.0*
COc1cc([N+](=O)[O-])cc(/C=N/NC(=O)C(O)(c2ccccc2)c2ccccc2)c1O,46.9*,-6.6,36.9,28.7,9.7,29.2
O=C1ON=C(c2ccccc2)/C1=C/c1ccc(O)c(O)c1,41.7*,-7.6,45.5,27.7,-3.3,68.1*
O=C(NCc1ccncc1)[C@@H]1CCCN1C(=O)[C@H]1CCCN1C(=O)c1cccc2ccccc12,.,.,.,-0.2,-13.6,.
CCOC(=O)c1ccc(S(=O)(=O)NNC(=O)c2cccc(N(C)C)c2)cc1,50.1*,0.4,5.3,-0.8,-8.2,18.6
Cc1noc(C)c1-c1ccc(C(=O)NCCN2CCOCC2)c2occc12,.,.,.,-1.4,0.8,.
CCCCNC(=S)NNC(=O)CCn1nc(C)c(Br)c1C,64.3*,-15.4,40.6,27.7,19.8,124.8*
CCN1/C(=C/c2ccc3ccccc3[n+]2CC)C=Cc2ccccc21,53.6*,-2.2,61.5*,54.9*,3.5,94.5*
CCCCn1c(NC(=O)c2ccccc2Cl)c(C#N)c2nc3ccccc3nc21,43.5*,-13.4,27.9,6.5,1.3,36.1
CN(C)C(=O)C#Cc1ccccc1,11.8,-1.6,7.7,-2.4,-9.4,.
CCOC(=O)[C@]12CCCC=C1N(CCc1ccc(OC)c(OC)c1)C(=O)[C@H](CC(=O)N1CCSCC1)C2,.,.,.,.,5.2,.
O=C(CNC1CCCCCC1)c1cccs1,67.1*,-11.3,32.7,1.1,-1.7,48.0
CC(C)C[C@H]1CN([C@@H](CC(C)C)CN2CCC[C@@H]2CN2C(=S)NC[C@@H]2Cc2ccc(O)cc2)C(=S)N1CCc1ccccc1,.,.,.,12.6,30.7,.
COc1ccc(C=NNc2ccc([N+](=O)[O-])cc2S(=O)(=O)Nc2ccccc2C(=O)O)cc1OC,26.9,-8.8,32.6,20.6,8.8,.
COc1cc(OC)cc(C(=O)Nc2cccc3cccnc23)c1,-20.6,0.5,7.7,2.6,2.7,.
O=C(CSc1nc2ccc(Nc3nc(N4CCOCC4)nc(N4CCOCC4)n3)cc2s1)Nc1ccccc1Cl,-30.1,2.7,-2.5,-6.4,9.5,.
SMILES,APJ antag,APJ agonist,CCR6 antag,CXCR6 block,EBI2 antag,APJ antag confirm
CCOC(=O)C1=C(C)N=c2s/c(=C/c3cccc([N+](=O)[O-])c3O)c(=O)n2C1c1cc(OC)c(OC)c(OC)c1 (stereo not given),40.4*,-6.8,54.7*,34.4,-0.8,90.1*
Clc1ccc2c(-c3ccccc3)nc(-c3cccs3)nc2c1,.,.,.,-14.3,-23.6,.
CCc1ccc(N2CC(C(=O)Nc3nnc(CC)s3)CC2=O)cc1 (stereo not given),61.5*,-2.4,3.0,-7.1,-2.3,25.3
COc1ccc(-c2cc(=O)c3ccc(O)cc3o2)cc1OC,.,.,.,-1.8,2.8,.
N#CCc1ccccc1C(=O)OCC(=O)N(Cc1ccccc1)Cc1ccccc1,0.6,1.6,3.5,1.4,-3.0,.
C=CC[C@@H](CC(=O)N(CCO)Cc1ccccc1)C(=O)N[C@H](COC(=O)[C@@H](CC=C)CC(=O)OC(C)(C)C)C(C)(C)C,13.6,-7.9,-1.1,11.9,-5.5,.
Cn1cnc2ncnn2c1=S,.,.,.,-4.8,-8.5,.
Cc1ccc(CNC(=S)N2CCOCC2)cc1,12.7,-2.4,-2.7,-9.9,-9.7,.
Cc1ccc(CNC(=O)CSc2nc(=O)n3ccc(C)cc3n2)cc1,.,.,.,1.0,-5.9,.
COC(=O)c1[nH]c(=O)c2ccccc2c1O,42.8*,-17.1,67.8*,0.4,10.3,-12.5
O=[N+]([O-])c1cccc(/C=N/NS(=O)(=O)c2ccccc2)c1,65.5*,-9.8,46.7,9.7,4.9,67.5*
O=C(COc1ccc(F)cc1Br)N1CCN(S(=O)(=O)/C=C/c2ccccc2)CC1,-0.2,-5.3,0.2,-11.3,38.2,.
Cc1cc(Cn2nnc3ccccc32)c(O)c(C(C)(C)C)c1,42.9*,-4.7,-2.1,0.1,4.4,1.7
Cc1cc(=O)n2nc(N3CCCC(C(=O)NCc4ccco4)C3)sc2n1 (stereo not given),49.9*,-3.7,-1.7,5.3,5.3,16.1
O=[N+]([O-])c1ccc(O)c(-c2nc(-c3ccccc3)c(-c3cccs3)[nH]2)c1,41.5*,-5.7,45.5,28.2,-9.0,54.0*
CCOc1ccc(N=Nc2c(=O)[nH]n3c(=O)cc(C)[nH]c23)cc1,46.6*,-6.6,48.4,15.9,6.9,48.9
O=C(NN1C(=O)/C(=C\c2ccc(O)c([N+](=O)[O-])c2)SC1=S)c1ccccc1Cl,55.0*,-6.5,60.1*,35.1,16.0,101.9*
O=c1c2cc(Br)ccc2[nH]c(=S)n1Cc1ccccn1,58.5*,-6.6,55.6*,50.8*,11.7,93.2*
CCC1CCCCN1S(=O)(=O)c1ccc(NC(=O)c2ccncc2)cc1 (stereo not given),-19.8,6.7,7.8,-25.9,0.7,.
O=C(CSc1nc2c([nH]c3ccccc32)c(=O)n1-c1ccccc1)NCC1CCCO1 (stereo not given),63.7*,-21.0,73.0*,53.0*,33.5,83.1*
Cc1ccc2c(c1)nnn2C1CCN(CC(=O)NCCc2nc3ccccc3[nH]2)CC1,41.1*,-8.7,56.6*,29.3,11.7,60.2*
COc1cc2c(cc1OC)C1(CCCC1)CNC2c1cccc([N+](=O)[O-])c1 (stereo not given),47.3*,-8.9,78.4*,63.3*,40.1,78.2*
COc1ccc(S(=O)(=O)N2CCC(=O)N2)cc1,46.2*,-14.7,20.3,12.9,1.1,49.8
CC1(C)Oc2ccc3ccc(=O)oc3c2/C(=C/NNC(N)=O)C1=O,50.2*,-9.6,71.1*,35.0,8.4,61.7*
COc1cc(Cl)cc(/C=C/c2ccc3cccc(O)c3n2)c1OC,41.3*,-8.1,41.4,39.8,21.8,36.8
Cc1[nH]c2ccccc2c1Cc1nnc(SCc2ccccc2)o1,48.3*,-4.2,1.3,5.7,12.3,30.8
